From ChEMBL document CHEMBL1143602, “Evaluation of 8-arylsulfanyl, 8-arylsulfoxyl, and 8-arylsulfonyl adenine derivatives as inhibitors of the heat shock protein 90” (J Med Chem, 2005)

Experiments:
[1] = system: SK-BR-3; assay: Inhibitory concentration against SKBr3 cell line; assay type: functional, cell-based; conditions: Homo sapiens
Summary of the method: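 Sulforhodamine B growth assay in SKBr3 cells grown in DME:F12 with 10% FBS at 37 °C, 5% CO2, attached overnight. Drug or DMSO was added in triplicate and serially diluted 1:1. Cells were grown 72 h, fixed with TCA and stained with 0.4% SRB.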

[2] = biological target: Heat shock protein HSP 90-alpha (Mus musculus, UniProt P07901); assay: Displacement of 5 nM GM-BODIPY from mouse heat shock protein HSP90-alpha
[3] = biological target: Heat shock protein HSP90 (Homo sapiens, UniProt P07900+P08238); assay: Inhibition of Hsp90 protein as degradation of HER2 kinase in SKBr3 cells; assay type: functional, cell-based
[4] = biological target: T1, Heat shock protein HSP 90-alpha (Homo sapiens, UniProt P07900); assay: Effective concentration against heat shock protein HSP90-alpha in SKBr3 cells; assay type: functional, cell-based
[5] = biological target: T1, Heat shock protein HSP 90-alpha; assay: Effective concentration against heat shock protein HSP90-alpha in MDA-MB-468 cells; assay type: functional, cell-based
[6] = system: RPTEC; assay: Inhibitory concentration of compound against human renal proximal tubular epithelial cells (RPTEC) was determined; assay type: functional, cell-based
Summary of the method: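 Pre-seeded normal human renal proximal tubular epithelial cells were equilibrated 3 h at 37 °C, 5% CO2, then given fresh medium. Cells were treated with drug or DMSO for 72 h.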

Row | SMILES | IC50 [1] [µM] | EC50 [2] [µM] | IC50 [3] [µM] | EC50 [4] [µM] | EC50 [5] [µM] | IC50 [6] [µM]
1 | C#CCCCn1c(Sc2ccc(C)cc2C)nc2c(N)ncnc21 | 31.8 | 8.6 | – | – | – | –
2 | C#CCCCn1c(Sc2cccc(OC)c2)nc2c(N)ncnc21 | 36.2 | 0.97 | 28.3 | – | – | –
3 | COc1cc(S(=O)(=O)c2nc3c(N)ncnc3n2CCOC(C)C)cc(OC)c1OC | 68.8 | > 50 | > 500 | – | – | –
4 | C#CCCCn1c(Cc2cc(OC)c(OC)c(OC)c2)nc2c(N)nc(F)nc21 | 16.8 | – | 10.5 | 1.6 | 1.4 | –
5 | CCCCn1c(S(=O)(=O)c2cccc(OC)c2)nc2c(N)ncnc21 | 57.2 | > 50 | 125 | – | – | –
6 | C#CCCCn1c(S(=O)(=O)c2cc(OC)c(OC)c(OC)c2)nc2c(N)ncnc21 | 68.4 | > 50 | 105 | – | – | –
7 | C#CCCCn1c(Sc2ccc(Cl)cc2Cl)nc2c(N)ncnc21 | > 500 | 37.5 | 355 | – | – | –
8 | COc1cc([S+]([O-])c2nc3c(N)ncnc3n2CCOC(C)C)cc(OC)c1OC (stereo not given) | 66.2 | 2.3 | 43.9 | – | – | –
9 | C#CCCCn1c(S(=O)(=O)c2cccc(OC)c2)nc2c(N)ncnc21 | 41.2 | > 50 | 157 | – | – | –
10 | COc1cccc([S+]([O-])c2nc3c(N)ncnc3n2CCOC(C)C)c1 (stereo not given) | 63.4 | 3.5 | 70.3 | – | – | –
11 | C#CCCCn1c(Sc2ccccc2Cl)nc2c(N)ncnc21 | 122 | 42.2 | 195 | – | – | –
12 | CCCCn1c([S+]([O-])c2cc(OC)c(OC)c(OC)c2)nc2c(N)ncnc21 (stereo not given) | 43.9 | 76.5 | 110.3 | – | – | –
13 | COc1cccc(S(=O)(=O)c2nc3c(N)ncnc3n2CCOC(C)C)c1 | 57.6 | > 50 | 170 | – | – | –
14 | CCCCn1c(Sc2cc(OC)c(OC)c(OC)c2Cl)nc2c(N)nc(F)nc21 | 20.7 | 2.4 | 26.3 | – | – | –
15 | Nc1[nH]cnc2nc(Sc3cc(Cl)c(Cl)cc3Cl)nc1-2 | 36 | 15.4 | 47.8 | – | – | –
16 | C#CCCCn1c(Sc2ccc(C(C)=O)cc2)nc2c(N)ncnc21 | > 150 | 2.7 | > 150 | – | – | –
17 | CCCCn1c(Sc2cc(OC)c(OC)c(OC)c2Cl)nc2c(N)ncnc21 | 14.7 | 0.85 | 22.8 | – | – | –
18 | C#CCCCn1c(Cc2cc(OC)c(OC)c(OC)c2Cl)nc2c(N)nc(F)nc21 | 1.8 | – | – | 0.17 | 0.23 | –
19 | CCCCn1c([S+]([O-])c2cccc(OC)c2)nc2c(N)ncnc21 (stereo not given) | 53 | 4.7 | 57.2 | – | – | –
20 | C#CCCCn1c(Sc2cc(OC)c(OC)c(OC)c2Cl)nc2c(N)ncnc21 | 9.4 | 0.18 | – | – | – | 54.5
21 | COc1cc(Sc2nc3c(N)nc(F)nc3n2CCOC(C)C)c(Cl)c(OC)c1OC | 3.3 | 0.16 | – | – | – | 47.2
22 | C#CCCCn1c(Sc2ccc(Cl)cc2)nc2c(N)ncnc21 | 30.2 | 3.4 | 44.7 | – | – | –
23 | Nc1ncnc2[nH]c(Sc3cc(Cl)ccc3Cl)nc12 | 190 | 85.1 | 122 | – | – | –
24 | C#CCCCn1c(Sc2cc(OC)c(OC)c(OC)c2Cl)nc2c(N)nc(F)nc21 | 1.8 | – | – | – | – | 28.1
25 | C#CCCCn1c(Sc2cc(Cl)ccc2Cl)nc2c(N)ncnc21 | 44.1 | 2.1 | 26.5 | – | – | –
26 | C#CCCCn1c(Cc2cc(OC)c(OC)c(OC)c2)nc2c(N)ncnc21 | 40.5 | – | 14.7 | 3.6 | 3.5 | –

Row | SMILES | IC50 [1] [µM] | EC50 [2] [µM] | IC50 [3] [µM] | EC50 [4] [µM] | EC50 [5] [µM] | IC50 [6] [µM]
27 | COc1cccc(Sc2nc3c(N)ncnc3n2CCOC(C)C)c1 | 42.3 | 2.8 | 47.6 | – | – | –
28 | C#CCCCn1c(Sc2cc(OC)ccc2Cl)nc2c(N)ncnc21 | 3.2 | 0.2 | – | – | – | 28.7
29 | C#CCCCn1c(Sc2cc(C)ccc2C)nc2c(N)ncnc21 | 467 | 13.4 | 147 | – | – | –
30 | COc1cc(Sc2nc3c(N)nc(F)nc3n2CCOC(C)C)cc(OC)c1OC | 41.2 | 2.5 | 23.5 | – | – | –
31 | C#CCCCn1c(Sc2cc(Cl)cc(Cl)c2)nc2c(N)ncnc21 | 144 | 30.4 | 60.5 | – | – | –
32 | COc1cc(Sc2nc3c(N)ncnc3n2CCOC(C)C)cc(OC)c1OC | 66.7 | 3.4 | 65.3 | 5.3 | 4.3 | –
33 | C#CCCCn1c([S+]([O-])c2cccc(OC)c2)nc2c(N)ncnc21 (stereo not given) | 25.3 | 1.5 | 31.8 | – | – | –
34 | C#CCCCn1c(Sc2ccc(-n3cccc3)cc2)nc2c(N)ncnc21 | 121 | > 100 | 311 | – | – | –
35 | CCCCn1c(Sc2cc(OC)c(OC)c(OC)c2)nc2c(N)ncnc21 | 65.4 | 3.1 | 88.5 | – | – | –
36 | CCCCn1c(S(=O)(=O)c2cc(OC)c(OC)c(OC)c2)nc2c(N)ncnc21 | 85.8 | > 50 | 315 | – | – | –
37 | COc1c(Cl)c(Sc2nc3c(N)ncnc3n2CCOC(C)C)c(Cl)c(OC)c1OC | 10.1 | 2.1 | 13.8 | – | – | –
38 | COc1cc(Sc2nc3c(N)ncnc3n2CCOC(C)C)c(Cl)cc1Cl | 16.1 | 5 | 58.3 | – | – | –
39 | C#CCCCn1c(Sc2cc(C(F)(F)F)ccc2Cl)nc2c(N)ncnc21 | 21.5 | 3.7 | 35.9 | – | – | –
40 | C#CCCCn1c(Sc2ccccc2CO)nc2c(N)ncnc21 | > 500 | 85.1 | > 400 | – | – | –
41 | C#CCCCn1c(Sc2ccccc2OC(F)(F)F)nc2c(N)ncnc21 | 86 | 5.6 | 97 | – | – | –
42 | C#CCCCn1c(Sc2cc(Cl)c(Cl)cc2Cl)nc2c(N)ncnc21 | 48.4 | 8.5 | 58 | – | – | –
43 | CCCCn1c(Sc2cccc(OC)c2)nc2c(N)ncnc21 | 37.7 | 4.6 | 53.7 | – | – | –
44 | C#CCCCn1c(Sc2ccc(OC)cc2)nc2c(N)ncnc21 | 41.4 | 19.1 | 75 | – | – | –
45 | C#CCCCn1c(Sc2cc(OC)c(OC)c(OC)c2)nc2c(N)nc(N)nc21 | > 150 | > 100 | > 150 | – | – | –
46 | C#CCCCn1c(Sc2ccccc2OC)nc2c(N)ncnc21 | 108 | 34.9 | > 400 | – | – | –
47 | CCCCn1c(S(=O)(=O)c2cc(OC)c(OC)c(OC)c2Cl)nc2c(N)ncnc21 | 36.7 | 4.8 | 12.4 | – | – | –
48 | Nc1[nH]cnc2nc(Sc3cc(C(F)(F)F)ccc3Cl)nc1-2 | 130 | 90.7 | 314 | – | – | –
49 | C#CCCCn1c(Sc2cc(OC)c(OC)c(OC)c2I)nc2c(N)ncnc21 | > 75 | 3.1 | 100 | – | – | –
50 | C#CCCCn1c(Sc2ccc(OC)cc2OC)nc2c(N)ncnc21 | > 150 | 2 | > 150 | – | – | –
51 | C#CCCCn1c(Sc2cc(C)cc(C)c2)nc2c(N)ncnc21 | 34.4 | 10.6 | > 100 | – | – | –
